{"data": "Measured values pooled from the literature", "gag-pol reverse transcriptase": "Gag-Pol polyprotein, reverse transcriptase (gag-pol, Human immunodeficiency virus type 1 group M subtype B, UniProt P04585)", "gag-pol protease": "Gag-Pol polyprotein, protease (gag-pol, Human immunodeficiency virus type 1 group M subtype B, UniProt P04585)", "note": "Protocols differ between the studies behind these lines."}
{"Compound": "CC1(C)CC(=O)c2cc3c(C#N)cn(Cc4ccccc4)c3nc2C1", "target": "gag-pol reverse transcriptase", "observed": "enzyme activity", "action": "inhibitor", "method": "FRET", "quantity": "IC50", "result": "> 10 µM"}
{"Compound": "CC(C)CN(C[C@@H](O)[C@H](Cc1ccccc1)NC(=O)O[C@H]1CCO[C@H]2OCC[C@H]21)S(=O)(=O)c1ccc(C(=O)O)cc1", "target": "gag-pol protease", "observed": "enzyme activity", "action": "inhibitor", "quantity": "Ki", "result": "0.0076 nM"}
{"Compound": "CC(=O)c1cc2c(-c3ccc(N(C)C)cc3)c3c(nc2[nH]1)-c1ccccc1C3=O", "target": "gag-pol reverse transcriptase", "observed": "enzyme activity", "action": "inhibitor", "method": "FRET", "quantity": "IC50", "result": "> 10 µM"}
{"Compound": "C=CCCCCOc1ccc(C[C@H](NC(=O)c2cccc(O)c2CCC=C)[C@H](O)CN(CC(C)C)S(=O)(=O)c2ccc(OC)cc2)cc1", "target": "gag-pol protease", "observed": "enzyme activity", "action": "inhibitor", "quantity": "Ki", "result": "30 nM"}
{"Compound": "Cc1ccc(-c2cnc3c(c2)c(C#N)cn3Cc2ccccc2)cc1", "target": "gag-pol reverse transcriptase", "observed": "enzyme activity", "action": "inhibitor", "method": "FRET", "quantity": "IC50", "result": "> 100 µM"}
{"Compound": "COc1ccc(S(=O)(=O)N(CC(C)C)C[C@@H](O)[C@@H]2Cc3ccc(cc3)OCC=CCCc3c(O)cccc3C(=O)N2)cc1", "target": "gag-pol protease", "observed": "enzyme activity", "action": "inhibitor", "quantity": "Ki", "result": "0.2 nM"}
{"Compound": "CC(C)[C@H](NC(=O)[C@H](CCCNC(=N)N)NC(=O)[C@H](CO)NC(=O)[C@@H](N)Cc1c[nH]c2ccccc12)C(=O)NCC(=O)N[C@@H](Cc1ccc(O)cc1)C(=O)N[C@@H](Cc1c[nH]c2ccccc12)C(N)=O", "target": "gag-pol protease", "observed": "binding", "method": "SPR", "quantity": "Kd", "result": "44.6 µM"}
{"Compound": "O=C1c2c(O)ccc(O)c2C(=O)c2c(NCCNCCO)ccc(NCCNCCO)c21", "target": "gag-pol reverse transcriptase", "observed": "enzyme activity", "action": "inhibitor", "quantity": "IC50", "result": "6.3 µM"}
{"Compound": "Cc1cn([C@H]2C[C@H](N=[N+]=[N-])[C@@H](CO[P@](=O)(O)O[P@](=O)(O)OP(=O)(O)O)O2)c(=O)[nH]c1=O", "target": "gag-pol reverse transcriptase", "observed": "enzyme activity", "action": "inhibitor", "quantity": "IC50", "result": "0.185 µM"}
{"Compound": "O=C(O)Cc1ccc(O)c(O)c1", "target": "Gag-Pol polyprotein, integrase (gag-pol, Human immunodeficiency virus type 1 group M subtype B, UniProt P04585)", "observed": "enzyme activity", "action": "inhibitor", "quantity": "IC50", "result": "> 25 µM"}
{"Compound": "CC[C@H](C)[C@H]1C(OC(C)(C)C)=CC(=O)N1[C@H]1CCN(C2=CC(=O)N([C@H]3CCN(C4=CC(=O)N[C@H]4CC(C)C)C3)[C@H]2C)C1", "target": "gag-pol protease", "observed": "enzyme activity", "action": "inhibitor", "method": "fluorescence", "quantity": "IC50", "result": "111 µM"}
{"Compound": "CC(C)(C)n1cc(C#N)c2cc(C=O)cnc21", "target": "gag-pol reverse transcriptase", "observed": "enzyme activity", "action": "inhibitor", "method": "FRET", "quantity": "IC50", "result": "> 10 µM"}
{"Compound": "C=CCCc1c(O)cccc1C(=O)N[C@@H](Cc1ccc(OCC=C)cc1)[C@H](O)CN(CC(C)C)S(=O)(=O)c1ccc(OC)cc1", "target": "gag-pol protease", "observed": "enzyme activity", "action": "inhibitor", "quantity": "Ki", "result": "5 nM"}
